Reference: ChEMBL document CHEMBL3232994, “Searching for new derivatives of neocryptolepine: synthesis, antiproliferative, antimicrobial and antifungal activities” (Eur J Med Chem, 2014)
In brackets after ≈: the same amount, converted by molar mass. Activity calls are given as the source filed them. The calls are words filed in the database; no cut-off is given here.

How the values were obtained:
Bacillus cereus = assay: Antibacterial activity against Bacillus cereus ATCC 11778 assessed as growth inhibition after 18 hrs by two-fold serial dilution method; type: functional; conditions: ATCC 11778, 18 h
Summary of the method: (§1)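 Twofold serial agar dilution on Mueller–Hinton II agar per CLSI. Final inoculum 10⁴ CFU/mL, except Enterococcus hirae ATCC 10541 at 10⁵ CFU/mL. MIC read after 18 h at 35 °C.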

Enterococcus hirae = assay: Antibacterial activity against Enterococcus hirae ATCC 10541 assessed as growth inhibition after 18 hrs by two-fold serial dilution method; type: functional; conditions: ATCC 10541, 18 h; summary of the method: as §1
Micrococcus luteus [1] = assay: Antibacterial activity against Micrococcus luteus ATCC 10240 assessed as growth inhibition after 18 hrs by two-fold serial dilution method; type: functional; conditions: ATCC 10240, 18 h; summary of the method: as §1
Candida albicans [2] = assay: Antifungal activity against Candida albicans ATCC 10231 assessed as growth inhibition after 18 hrs by two-fold serial dilution method; type: functional; conditions: ATCC 10231, 18 h
Summary of the method: (§2)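 MIC by twofold serial dilution on RPMI agar per CLSI. Final inoculum 10⁴ CFU/mL. Plates read after 18 h at 35 °C.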

Candida albicans [3] = assay: Antifungal activity against Candida albicans SN250 assessed as growth inhibition after 18 hrs by two-fold serial dilution method; type: functional; conditions: SN250, 18 h
Candida parapsilosis = assay: Antifungal activity against Candida parapsilosis ATCC 22019 assessed as growth inhibition after 18 hrs by two-fold serial dilution method; type: functional; conditions: Lodderomyces parapsilosis, ATCC 22019, 18 h
Candida albicans [4] = assay: Antifungal activity against Candida albicans ATCC 90028 assessed as growth inhibition after 18 hrs by two-fold serial dilution method; type: functional; conditions: ATCC 90028, 18 h; summary of the method: as §2
Candida albicans [5] = assay: Antifungal activity against Candida albicans SN250 assessed as […] at 2.4 to 625 ug/mL after 24 hrs by XTT reduction assay; type: functional, organism-based
BALB/3T3 = assay: Cytotoxicity against mouse BALB/3T3 cells assessed as growth inhibition after 72 hrs by SRB assay; type: cell-based; conditions: BALB/3T3, 72 h
Summary of the method: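 Mouse fibroblasts were kept in Dulbecco medium with 10% FBS, L-glutamine and pyruvate, and seeded at 10⁴/well 24 h before dosing. Agents were given at four tenfold final levels for 72 h. Cells were TCA-fixed (50%, 4 °C, 1 h) and stained with 0.4% SRB in 1% acetic acid. Triplicate wells, 3–5 repeats. IC50 versus untreated cells.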

A549 = assay: Cytotoxicity against human A549 cells assessed as growth inhibition after 72 hrs by SRB assay; type: functional, cell-based; conditions: A549, 72 h
Summary of the method: (§3)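 Cells were seeded at 10⁴/well in RPMI 1640/Opti-MEM (1:1) with 5% FBS, plus 0.01 mg/mL insulin for MCF-7, 24 h before dosing. Agents in water/medium were given at four tenfold final levels for 72 h. Cells were fixed with cold 50% TCA (1 h, 4 °C), stained with 0.4% SRB, cell-free blank. Triplicate wells, 3–5 repeats. IC50 relative to untreated control.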

MCF7 = assay: Cytotoxicity against human MCF7 cells assessed as growth inhibition after 72 hrs by SRB assay; type: functional, cell-based; conditions: MCF7, 72 h; summary of the method: as §3
LoVo = assay: Cytotoxicity against human LoVo cells assessed as growth inhibition after 72 hrs by SRB assay; type: functional, cell-based; summary of the method: as §3
KB = assay: Cytotoxicity against human KB cells assessed as growth inhibition after 72 hrs by SRB assay; type: functional, cell-based; summary of the method: as §3
Staphylococcus aureus [6] = assay: Antibacterial activity against Staphylococcus aureus NCTC 4163 assessed as growth inhibition after 18 hrs by two-fold serial dilution method; type: functional; conditions: NCTC 4163, 18 h; summary of the method: as §1
Staphylococcus aureus [7] = assay: Antibacterial activity against Staphylococcus aureus ATCC 25923 assessed as growth inhibition after 18 hrs by two-fold serial dilution method; type: functional; conditions: ATCC 25923, 18 h; summary of the method: as §1
Staphylococcus aureus [8] = assay: Antibacterial activity against Staphylococcus aureus ATCC 6538 assessed as growth inhibition after 18 hrs by two-fold serial dilution method; type: functional; conditions: ATCC 6538, 18 h; summary of the method: as §1
Staphylococcus aureus [9] = assay: Antibacterial activity against Staphylococcus aureus ATCC 29213 assessed as growth inhibition after 18 hrs by two-fold serial dilution method; type: functional; conditions: ATCC 29213, 18 h; summary of the method: as §1
[10] = tested on: Staphylococcus epidermidis; assay: Antibacterial activity against Staphylococcus epidermidis ATCC 12228 assessed as growth inhibition after 18 hrs by two-fold serial dilution method; type: functional; conditions: ATCC 12228, 18 h; summary of the method: as §1
Bacillus spizizenii = assay: Antibacterial activity against Bacillus subtilis ATCC 6633 assessed as growth inhibition after 18 hrs by two-fold serial dilution method; type: functional; conditions: ATCC 6633, 18 h; summary of the method: as §1
Micrococcus luteus [11] = assay: Antibacterial activity against Micrococcus luteus ATCC 9341 assessed as growth inhibition after 18 hrs by two-fold serial dilution method; conditions: ATCC 9341, 18 h
Candida albicans [12] = assay: Antifungal activity against Candida albicans SN250 assessed as inhibition of biofilm formation < MIC after 24 hrs by XTT reduction assay; type: functional, organism-based

Structure (SMILES) | MIC (Bacillus cereus) [µg/mL] | MIC (Enterococcus hirae) [µg/mL] | MIC (Micrococcus luteus [1]) [µg/mL] | MIC (Candida albicans [2]) [µg/mL] | MIC (Candida albicans [3]) [µg/mL] | MIC (Candida parapsilosis) [µg/mL] | MIC (Candida albicans [4]) [µg/mL] | inhibition (Candida albicans [5]) | IC50 (BALB/3T3) [µM] | IC50 (KB) [µM] | MIC (Staphylococcus aureus [6]) [µg/mL] | MIC (Staphylococcus aureus [7]) [µg/mL] | MIC (Staphylococcus aureus [8]) [µg/mL] | MIC (Staphylococcus aureus [9]) [µg/mL] | MIC [10] [µg/mL] | MIC (Bacillus spizizenii) [µg/mL] | MIC (Micrococcus luteus [11]) [µg/mL] | inhibition (Candida albicans [12]) | further results
Cc1c2c3ccccc3nc-2n(C)c2ccc(NC(=O)CNC(=O)CN)cc12.Cl | > 200 | > 200 | > 200 | > 200 | > 500 | > 200 | > 200 | inactive | 2.11 | 1.54 | > 200 | > 200 | > 200 | > 200 | > 200 | > 200 | > 200 | – | IC50 (A549): 1.44 µM; IC50 (MCF7): 4.11 µM; IC50 (LoVo): 1.17 µM
Cc1c2c3cc(NC(=O)[C@@H](N)Cc4cnc[nH]4)ccc3nc-2n(C)c2ccccc12.Cl | > 200 | > 200 | > 200 | > 200 | 125 | > 200 | > 200 | – | – | – | > 200 | > 200 | > 200 | > 200 | > 200 | > 200 | > 200 | – | –
Cc1c2c3cc(NC(=O)[C@@H]4CCCN4)ccc3nc-2n(C)c2ccccc12.Cl.Cl | 50 | 100 | 6.25 | 200 | 200 | 200 | 200 | – | – | – | 12.5 | 50 | 12.5 | 50 | 12.5 | 12.5 | 6.25 | Active | –
Cc1c2c3cc(NC(=O)CNC(=O)[C@@H]4CCCN4)ccc3nc-2n(C)c2ccccc12.Cl.Cl | > 200 | > 200 | 50 | 200 | 200 | 200 | 200 | inactive | – | – | > 200 | > 200 | > 200 | 100 | 100 | 100 | 50 | – | –
O=C(O)c1cn(C2CC2)c2cc(N3CCNCC3)c(F)cc2c1=O [CIPROFLOXACIN] | 1 (≈ 3.02 µM) | 4 (≈ 12.1 µM) | 1 (≈ 3.02 µM) | – | – | – | – | – | – | – | 0.25 (≈ 0.754 µM) | 0.5 (≈ 1.51 µM) | 0.25 (≈ 0.754 µM) | 0.5 (≈ 1.51 µM) | 0.25 (≈ 0.754 µM) | < 0.125 | 2 (≈ 6.04 µM) | – | –
OC(Cn1cncn1)(Cn1cncn1)c1ccc(F)cc1F [FLUCONAZOLE] | – | – | – | 1 (≈ 3.27 µM) | – | 2 (≈ 6.53 µM) | 1 (≈ 3.27 µM) | – | – | – | – | – | – | – | – | – | – | – | –
Cc1c2c3cc(NC(=O)CNC(=O)CN)ccc3nc-2n(C)c2ccccc12.Cl.Cl | > 200 | > 200 | 200 | 200 | 200 | 200 | 200 | inactive | – | – | > 200 | > 200 | > 200 | > 200 | > 200 | 100 | 200 | – | –
Cc1c2c3cc(NC(=O)CN)ccc3nc-2n(C)c2ccccc12.Cl.Cl | 50 | 100 | 6.25 | 25 | 15.6 | 25 | 50 | – | – | – | 50 | 50 | 50 | 100 | 25 | 12.5 | 6.25 | Active | –
Cc1c2c3ccccc3nc-2n(C)c2ccc(NC(=O)[C@@H]3CCCN3)cc12.Cl | 25 | 100 | 6.25 | 100 | 31.2 | 50 | 50 | – | 0.54 | 0.47 | 12.5 | 50 | 12.5 | 50 | 12.5 | 6.25 | 6.25 | – | IC50 (A549): 0.12 µM; IC50 (MCF7): 0.62 µM; IC50 (LoVo): 0.07 µM
Cc1c2c3ccccc3nc-2n(C)c2ccc(NC(=O)[C@@H](N)Cc3cnc[nH]3)cc12.Cl | > 200 | > 200 | > 200 | > 200 | 250 | > 200 | > 200 | inactive | – | 3.88 | > 200 | > 200 | > 200 | > 200 | > 200 | > 200 | > 200 | – | –
Cc1c2c3ccccc3nc-2n(C)c2ccccc12 | 100 (≈ 406 µM) | 200 (≈ 812 µM) | 50 (≈ 203 µM) | 12.5 (≈ 50.7 µM) | 12.5 (≈ 50.7 µM) | 12.5 (≈ 50.7 µM) | 12.5 (≈ 50.7 µM) | – | 5.77 | – | 100 (≈ 406 µM) | 200 (≈ 812 µM) | 100 (≈ 406 µM) | 100 (≈ 406 µM) | 100 (≈ 406 µM) | 50 (≈ 203 µM) | 50 (≈ 203 µM) | Active | –
Cc1c2c3ccccc3nc-2n(C)c2ccc(NC(=O)CN)cc12.Cl | 50 | 100 | 12.5 | 100 | 15.6 | 100 | 100 | – | 0.42 | 0.42 | 12.5 | 12.5 | 12.5 | 12.5 | 12.5 | 12.5 | 6.25 | Active | IC50 (A549): 0.08 µM; IC50 (MCF7): 0.46 µM; IC50 (LoVo): 0.06 µM
